Experiment [1] is described as follows: Selectivity ratio of alpha1 beta-3 gamma2 GABA A / BzR and alpha5 beta-3 gamma2 GABA A / BzR.
Experiment [2] has as its target T1, GABA-A receptor; alpha-1/beta-3/gamma-2 (Homo sapiens, UniProt P14867+P18507+P28472).
T1 sequence (P14867 whole entry): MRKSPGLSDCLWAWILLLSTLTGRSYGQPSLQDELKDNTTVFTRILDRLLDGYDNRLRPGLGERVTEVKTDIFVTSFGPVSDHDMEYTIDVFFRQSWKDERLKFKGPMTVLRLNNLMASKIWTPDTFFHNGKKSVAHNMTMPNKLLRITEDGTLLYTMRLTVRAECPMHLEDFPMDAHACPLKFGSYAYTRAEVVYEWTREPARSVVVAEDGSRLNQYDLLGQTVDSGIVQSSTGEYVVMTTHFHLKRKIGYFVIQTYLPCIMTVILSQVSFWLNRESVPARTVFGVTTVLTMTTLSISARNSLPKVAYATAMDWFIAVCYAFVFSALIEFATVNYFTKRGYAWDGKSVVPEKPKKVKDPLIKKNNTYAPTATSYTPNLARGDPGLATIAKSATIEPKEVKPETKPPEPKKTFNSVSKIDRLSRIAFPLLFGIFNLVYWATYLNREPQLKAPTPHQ
T1 sequence (P18507 whole entry): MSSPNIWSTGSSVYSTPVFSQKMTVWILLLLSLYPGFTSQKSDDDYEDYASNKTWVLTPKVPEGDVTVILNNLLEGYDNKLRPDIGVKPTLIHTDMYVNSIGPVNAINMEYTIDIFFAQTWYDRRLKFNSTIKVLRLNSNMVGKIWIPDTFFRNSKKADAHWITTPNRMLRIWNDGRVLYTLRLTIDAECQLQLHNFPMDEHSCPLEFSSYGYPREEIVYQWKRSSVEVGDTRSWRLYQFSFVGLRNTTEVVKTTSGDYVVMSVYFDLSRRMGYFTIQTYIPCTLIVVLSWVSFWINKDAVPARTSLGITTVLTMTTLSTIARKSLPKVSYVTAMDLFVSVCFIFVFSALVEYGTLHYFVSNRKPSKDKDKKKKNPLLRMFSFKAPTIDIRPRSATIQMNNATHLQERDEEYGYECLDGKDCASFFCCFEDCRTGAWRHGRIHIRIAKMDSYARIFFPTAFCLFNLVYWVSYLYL
T1 sequence (P28472 whole entry): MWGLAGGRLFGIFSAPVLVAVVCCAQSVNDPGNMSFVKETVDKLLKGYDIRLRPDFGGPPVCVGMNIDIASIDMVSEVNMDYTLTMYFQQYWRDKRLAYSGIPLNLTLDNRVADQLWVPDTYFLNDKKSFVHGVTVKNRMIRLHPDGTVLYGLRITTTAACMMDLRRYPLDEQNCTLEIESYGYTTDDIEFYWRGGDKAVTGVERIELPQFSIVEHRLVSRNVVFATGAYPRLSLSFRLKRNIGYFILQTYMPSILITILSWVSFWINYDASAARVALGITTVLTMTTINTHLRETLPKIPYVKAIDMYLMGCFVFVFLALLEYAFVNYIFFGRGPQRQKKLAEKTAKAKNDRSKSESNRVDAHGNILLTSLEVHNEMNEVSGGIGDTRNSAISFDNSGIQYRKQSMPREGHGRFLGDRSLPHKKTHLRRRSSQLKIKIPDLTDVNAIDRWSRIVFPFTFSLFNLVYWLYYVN
The experiment can be described thus: Binding affinity for human recombinant gamma-aminobutyric-acid (GABA) A receptor alpha-1-beta-3-gamma-2. The experiment is classed as protein-complex assay.

For experiment [3], the target named is T2, GABA-A receptor; alpha-5/beta-3/gamma-2 (Homo sapiens, UniProt P18507+P28472+P31644).
T2 sequence (P18507 whole entry): T1 sequence (P18507 whole entry)
T2 sequence (P28472 whole entry): T1 sequence (P28472 whole entry)
T2 sequence (P31644 whole entry): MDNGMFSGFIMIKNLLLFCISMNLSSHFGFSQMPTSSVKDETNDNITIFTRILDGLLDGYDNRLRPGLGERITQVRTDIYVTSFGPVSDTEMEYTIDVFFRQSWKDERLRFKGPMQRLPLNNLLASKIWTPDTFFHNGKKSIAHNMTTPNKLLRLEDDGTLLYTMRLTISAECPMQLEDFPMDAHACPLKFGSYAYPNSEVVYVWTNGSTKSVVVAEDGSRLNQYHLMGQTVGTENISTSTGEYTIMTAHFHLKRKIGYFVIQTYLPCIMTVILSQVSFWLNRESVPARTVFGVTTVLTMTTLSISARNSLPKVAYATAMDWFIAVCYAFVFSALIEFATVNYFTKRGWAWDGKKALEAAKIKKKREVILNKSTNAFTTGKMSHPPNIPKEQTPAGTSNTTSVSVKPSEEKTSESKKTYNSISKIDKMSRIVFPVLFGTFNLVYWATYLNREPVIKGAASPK
The experiment is described as follows: Binding affinity for human recombinant gamma-aminobutyric-acid (GABA) A receptor alpha-5-beta-3-gamma-2. The class given is protein-complex assay.

In experiment [4] the target is T3, GABA-A receptor; alpha-3/beta-3/gamma-2 (Homo sapiens, UniProt P18507+P28472+P34903).
T3 sequence (P18507 whole entry): T1 sequence (P18507 whole entry)
T3 sequence (P28472 whole entry): T1 sequence (P28472 whole entry)
T3 sequence (P34903 whole entry): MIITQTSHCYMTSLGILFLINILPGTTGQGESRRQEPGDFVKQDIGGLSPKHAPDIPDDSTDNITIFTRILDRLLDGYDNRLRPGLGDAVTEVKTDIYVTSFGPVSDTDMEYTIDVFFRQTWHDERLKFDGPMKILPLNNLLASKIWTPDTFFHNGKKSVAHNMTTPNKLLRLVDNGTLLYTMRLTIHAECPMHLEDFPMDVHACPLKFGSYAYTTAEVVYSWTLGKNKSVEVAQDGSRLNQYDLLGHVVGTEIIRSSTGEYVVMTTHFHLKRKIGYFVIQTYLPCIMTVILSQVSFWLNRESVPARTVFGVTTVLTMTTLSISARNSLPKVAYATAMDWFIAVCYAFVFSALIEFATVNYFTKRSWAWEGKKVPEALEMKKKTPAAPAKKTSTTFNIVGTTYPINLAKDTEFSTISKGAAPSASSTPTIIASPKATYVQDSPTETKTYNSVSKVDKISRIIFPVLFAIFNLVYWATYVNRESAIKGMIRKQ
The experiment is described as follows: Binding affinity for human recombinant gamma-aminobutyric-acid (GABA) A receptor alpha-3-beta-3-gamma-2. The class given is protein-complex assay.

The target of experiment [5] is GABA-A receptor; alpha-6/beta-3/gamma-2 (Homo sapiens, UniProt P18507+P28472+Q16445). The experiment is described as follows: Binding affinity for human recombinant gamma-aminobutyric-acid (GABA) A receptor alpha-6-beta-3-gamma-2. The experiment is classed as protein-complex assay. The essentials:
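Ltk⁻ cells expressing human α6β3γ2 were harvested by scraping into PBS, centrifuged at 3000g and resuspended in 10 mM KH₂PO₄/100 mM KCl (pH 7.4). Incubation was 1 h at 4 °C with filter harvest and scintillation counting.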

This note sets out measurements from ChEMBL document CHEMBL1132940, “Pharmacophore/receptor models for GABA(A)/BzR subtypes (alpha1beta3gamma2, alpha5beta3gamma2, and alpha6beta3gamma2) via a comprehensive ligand-mapping approach” (J Med Chem, 2000).

GABA-A receptor; alpha-6/beta-3/gamma-2, sequence (Q16445 whole entry, one chain of several): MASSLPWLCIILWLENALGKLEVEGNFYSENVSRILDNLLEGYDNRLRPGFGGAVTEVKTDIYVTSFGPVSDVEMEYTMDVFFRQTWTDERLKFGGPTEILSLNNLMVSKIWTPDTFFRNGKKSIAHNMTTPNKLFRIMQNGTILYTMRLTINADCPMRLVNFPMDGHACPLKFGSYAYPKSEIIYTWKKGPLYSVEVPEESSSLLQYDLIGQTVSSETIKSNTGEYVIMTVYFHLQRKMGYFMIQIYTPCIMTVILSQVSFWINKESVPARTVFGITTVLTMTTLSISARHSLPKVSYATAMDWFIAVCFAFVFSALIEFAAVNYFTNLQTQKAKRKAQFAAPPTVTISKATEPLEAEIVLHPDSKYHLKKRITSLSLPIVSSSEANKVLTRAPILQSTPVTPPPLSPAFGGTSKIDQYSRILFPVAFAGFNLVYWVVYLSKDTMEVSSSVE

Turning to `CCc1ncn2c1CN(C)C(=O)c1cc(Cl)ccc1-2`, the Ratio in experiment [1] stood at 2.2.

Regarding `COc1ccc(-n2nc3c4ccc(OC)cc4[nH]cc-3c2=O)cc1`, the Ki in experiment [2] was 0.34 nM; in experiment [3] it was 0.52 nM; in experiment [4] it was 0.79 nM; in experiment [5], 10 nM. As to `CCOC(=O)c1ncn2c1CN(C)C(=O)c1cc(OCC)ccc1-2`, in experiment [1], the Ratio is 12.4.

Consider `CN1Cc2c(C(=O)OC(C)(C)C)ncn2-c2ccc(I)cc2C1=O`, for which the Ratio in experiment [1] amounted to 25.5. The same measure, in the same setting: under `C#Cc1ccc2c(c1)C(=O)N1CC[C@H]1c1c(-c3nc(CC)no3)ncn1-2` stands 17. With `CCOc1cc2c(cn1)[nH]c1ccccc12`, the Ki in experiment [3] is 826 nM; in experiment [4], 28.2 nM. `CCCOc1ccc2[nH]c3cnc(OCCC)c(COC)c3c2c1`: the Ki in experiment [5] is above 1000 nM. Turning to `CN1Cc2c(C(=O)OC(C)(C)C)ncn2-c2ccc(N3CCCC3)cc2C1=O`, the Ratio in experiment [1] is 0.63.

With `C#Cc1ccc2c(c1)C(=O)N1CCC[C@H]1c1c(-c3nc(CC)no3)ncn1-2`, the Ratio in experiment [1] came to 36. On to `COCc1c(C(=O)OC(C)C)ncc2[nH]c3ccc(OCc4ccccc4)cc3c12` [ABECARNIL], for which the inhibition constant (Ki) in experiment [5] was above 1000 nM. Regarding `C#Cc1ccc2c(c1)C(=O)N1CC[C@H]1c1c(C(=O)OCC)ncn1-2`, the Ratio in experiment [1] turned out to be 57. As for `COc1ccc2c(c1)C(=O)N(C)Cc1c(C(=O)OC(C)(C)C)ncn1-2`, the Ratio in experiment [1] came out at 23. The same measure, in the same setting: under `CCOC(=O)c1ncn2c1CN(C)C(=O)c1cc(C#C[Si](C)(C)C)ccc1-2` stands 24.2. Turning to `CCOC(=O)c1ncn2c1[C@@H]1CCCN1C(=O)c1cc(OC)ccc1-2`, the inhibition constant Ki in experiment [4] stood at 24.5 nM. Moreover, the Ratio in experiment [1] is 108. With `CN1Cc2c(C(=O)OC(C)(C)C)ncn2-c2ccc([N+](=O)[O-])cc2C1=O`, the Ratio in experiment [1] is 3.7. Still for that read-out and setting: the result for `CN1Cc2c(C(=O)OC(C)(C)C)ncn2-c2ccc(Br)cc2C1=O` reads 24.3.

As to `CCCCC(=O)c1ncn2c1CN(C)C(=O)c1cc(Cl)ccc1-2`, in experiment [1], the Ratio worked out at 9.6. The same measure, in the same setting: the result for `CN1Cc2c(C(=O)OC(C)(C)C)ncn2-c2ccc(C#CC[Si](C)(C)C)cc2C1=O` reads 12; that for `CCOC(=O)c1ncn2c1CN(C)C(=O)c1cc(C#N)ccc1-2`, 1.7. Same read-out and setting: the result for `CCCCCc1ncn2c1CN(C)C(=O)c1cc(Cl)ccc1-2` reads 5.6; that for `CCN(CC)Cc1ncn2c1CN(C)C(=O)c1cc(Cl)ccc1-2`, 3.2; that for `COCc1ncn2c1CN(C)C(=O)c1cc(Cl)ccc1-2`, above 7.7. Same read-out and setting: the result for `CCOC(=O)c1ncn2c1CN(C)C(=O)c1cc(Br)ccc1-2` reads 3.7; that for `CN1Cc2c(C(=O)OC(C)(C)C)ncn2-c2ccc(Cl)cc2C1=O`, 26.6.

For the compound `CCc1ccc2c(c1)C(=O)N(C)Cc1c(C(=O)OC(C)(C)C)ncn1-2`, the Ratio in experiment [1] is 8.6. `CN1Cc2c(C(=O)OCC3CC3)ncn2-c2ccc(Cl)cc2C1=O`: the Ratio in experiment [1] worked out at 1.7.

Turning to `C#Cc1ccc2c(c1)C(=O)N(C)Cc1c(C(=O)OC(C)(C)C)ncn1-2`, the Ratio in experiment [1] was determined as 67.3. Consider `CC(C)N(Cc1ncn2c1CN(C)C(=O)c1cc(Cl)ccc1-2)C(C)C`, for which, in experiment [1], the Ratio turned out to be 3.2.

As for `CN1Cc2c(C(=O)OC(C)(C)C)ncn2-c2ccc(N=C=S)cc2C1=O`, the Ratio in experiment [1] worked out at 6.8.

As for `CC(=O)c1ncn2c1CN(C)C(=O)c1cc(Cl)ccc1-2`, the Ratio in experiment [1] came out at 6.7. For `CCOC(=O)c1ncn2c1[C@@H]1CCN1C(=O)c1cc(C#C[Si](C)(C)C)ccc1-2`, in experiment [1], the Ratio was found to be 32.

As for `CCOC(=O)c1[nH]cc2nc3ccc(OCc4ccc5ccccc5c4)cc3c-2c1COC`, the inhibition constant Ki was 15.4 nM in experiment [2], 323 nM in experiment [3], 293 nM in experiment [4] and above 1000 nM in experiment [5].

On to `CC#Cc1ccc2c(c1)C(=O)N(C)Cc1c(C(=O)OCC)ncn1-2`, for which the Ratio in experiment [1] was 6. For `CCOC(=O)c1ncn2c1[C@@H]1CCN1C(=O)c1cc(Br)ccc1-2`, the Ratio in experiment [1] came out at 56. Same read-out and setting: under `CN1Cc2c(CCl)ncn2-c2ccc(Cl)cc2C1=O` stands above 10.5. Take `COC(=O)c1cc2c3cc(SC#N)ccc3nc-2c[nH]1`: the inhibition constant Ki in experiment [2] is 3.41 nM; in experiment [3] it was 141 nM; in experiment [4] it was 30 nM; in experiment [5] it was above 10000 nM.

With `C#Cc1ccc2c(c1)C(=O)N1CCC[C@H]1c1c(C(=O)OCC)ncn1-2`, in experiment [1], the Ratio was determined as 45. Same read-out and setting: the result for `C#Cc1ccc2c(c1)C(=O)N1CCC[C@@H]1c1c(C(=O)OCC)ncn1-2` reads 39.

Consider `CN1Cc2c(C(=O)OC(C)(C)C)ncn2-c2ccc(C#C[Si](C)(C)C)cc2C1=O`, for which the Ratio in experiment [1] amounted to 75.5. As for `CN1C(=O)CN=C(c2ccccc2)c2cc(Cl)ccc21` [DIAZEPAM], the inhibition constant (Ki) in experiment [5] is above 3000 nM.

In the case of `CN1Cc2c(C(=O)OC(C)(C)C)ncn2-c2ccc(O)cc2C1=O`, the Ratio in experiment [1] stood at 10.7. Take `C#Cc1ccc2c(c1)C(=O)N1CCC[C@H]1c1c(-c3nc(C(C)C)no3)ncn1-2`: the Ratio in experiment [1] stood at 15. Same read-out and setting: under `C#Cc1ccc2c(c1)C(=O)N1CC[C@H]1c1c(-c3nc(C(C)C)no3)ncn1-2` stands 18; under `CCOC(=O)c1ncn2c1CN(C)C(=O)c1cc(Cl)ccc1-2`, 8; under `C=Cc1ccc2c(c1)C(=O)N(C)Cc1c(C(=O)OCC)ncn1-2`, 20.8. On the same count and under the same terms, the result for `CCOC(=O)c1ncn2c1CN(C)C(=O)c1cc(CC)ccc1-2` reads 13.6; that for `C#Cc1ccc2c(c1)C(=O)N1CCC[C@H]1c1c(-c3nc(C)no3)ncn1-2`, 24; that for `C#Cc1ccc2c(c1)C(=O)N(C)Cc1c(C(=O)OCC)ncn1-2`, 58. Turning to `CCOC(=O)c1ncn2c1[C@@H]1CCCN1C(=O)c1cc(Br)ccc1-2`, the Ratio in experiment [1] was 49.

On to `CCOC(=O)c1ncn2c1[C@@H]1CCCN1C(=O)c1cc(C#C[Si](C)(C)C)ccc1-2`, for which, in experiment [1], the Ratio stood at 50. Regarding `CCOC(=O)c1ncn2c1CN(C)C(=O)c1cc(N=[N+]=[N-])ccc1-2` [Ro-154513], in experiment [3], the inhibitory constant (Ki) was found to be 0.3 nM. Take `CCOCc1ncn2c1CN(C)C(=O)c1cc(Cl)ccc1-2`: the Ratio in experiment [1] is above 3.6.
